pIC50: −log10 of the molar value.
How the values were obtained:
Rattus norvegicus [1] = assay: Hypolipidemic activity in intact normal CD rat assessed as reduction in serum cholesterol level at 0.51 mmol/kg/day administered through diet for 5 days measured on day 6; type: functional
In short: (§1)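 Male CD rats, 300–380 g, housed in pairs, 12-h light/dark, free access to food and water. Test agent mixed into ground chow at 0.2%; controls got plain ground chow; 8 rats per group. Body weight and group food intake recorded. Fed 5 days, anesthetized on day 6, blood collected, serum total cholesterol or triglyceride measured. Expressed as % reduction vs concurrent controls, Student's t test p ≤ 0.05.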

[2] = molecular target: T1, 3-hydroxy-3-methylglutaryl-coenzyme A reductase (Rattus norvegicus, UniProt P51639); assay: Inhibition of HMG-coA reductase in CD rat liver microsomal-cytosol fraction assessed as inhibition of nonsaponifiable lipid synthesis using [2-14C]acetate as substrate after 90 mins by scintillation counting analysis
T1 sequence (P51639 whole entry): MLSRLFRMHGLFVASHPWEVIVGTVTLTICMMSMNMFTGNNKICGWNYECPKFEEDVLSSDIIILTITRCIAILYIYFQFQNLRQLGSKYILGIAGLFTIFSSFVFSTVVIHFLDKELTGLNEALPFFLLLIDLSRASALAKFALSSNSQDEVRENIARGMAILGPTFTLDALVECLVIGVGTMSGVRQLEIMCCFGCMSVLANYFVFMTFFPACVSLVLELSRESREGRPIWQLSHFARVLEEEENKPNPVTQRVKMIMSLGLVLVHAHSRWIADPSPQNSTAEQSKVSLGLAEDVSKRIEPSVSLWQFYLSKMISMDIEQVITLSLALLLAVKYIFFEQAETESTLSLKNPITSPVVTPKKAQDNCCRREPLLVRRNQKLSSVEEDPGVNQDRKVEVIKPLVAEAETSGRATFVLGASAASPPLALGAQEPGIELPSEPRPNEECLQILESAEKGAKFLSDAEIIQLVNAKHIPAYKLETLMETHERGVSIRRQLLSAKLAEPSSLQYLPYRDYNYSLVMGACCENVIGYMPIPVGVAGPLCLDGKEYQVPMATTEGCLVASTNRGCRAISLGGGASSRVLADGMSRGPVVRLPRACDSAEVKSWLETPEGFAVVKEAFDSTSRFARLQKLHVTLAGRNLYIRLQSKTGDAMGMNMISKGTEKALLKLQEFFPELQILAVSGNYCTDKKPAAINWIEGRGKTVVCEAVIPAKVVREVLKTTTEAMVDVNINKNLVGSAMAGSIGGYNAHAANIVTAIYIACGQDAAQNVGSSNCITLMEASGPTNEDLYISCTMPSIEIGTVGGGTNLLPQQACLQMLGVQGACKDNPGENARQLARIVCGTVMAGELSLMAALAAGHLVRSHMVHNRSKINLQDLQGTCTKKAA
In short: (§2)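 Male CD rats, 150–200 g, housed singly 5 days on chow with 2% DEAE-cellulose, killed by cervical dislocation. Liver microsomal-cytosol fraction as enzyme source, [2-14C]acetate substrate, 90 min at 37 °C. Compounds added in Me2SO, at least four concentrations, duplicates. Lipid extract counted by scintillation (dpm). Heat-inactivated fraction corrects for nonenzymatic incorporation. Fractions are total lipid, nonsaponifiable lipid and fatty acid. IC50 is molar concentration giving 50% inhibition.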

Rattus norvegicus [3] = assay: Hypolipidemic activity in intact normal CD rat assessed as reduction in serum triglyceride level at 0.51 mmol/kg/day administered through diet for 5 days measured on day 6; type: functional; in short: as §1
[4] = molecular target: T1, 3-hydroxy-3-methylglutaryl-coenzyme A reductase; assay: Inhibition of HMG-coA reductase in CD rat liver microsomal-cytosol fraction assessed as inhibition of total lipid synthesis using [2-14C]acetate as substrate after 90 mins by scintillation counting analysis; in short: as §2
Rattus norvegicus [5] = assay: Hypolipidemic activity in intact normal CD rat assessed as reduction in serum triglyceride level at 0.38 mmol/kg/day administered through diet for 5 days measured on day 6; type: functional; in short: as §1
Rattus norvegicus [6] = assay: Hypolipidemic activity in intact normal CD rat assessed as reduction in serum cholesterol level at 0.38 mmol/kg/day administered through diet for 5 days measured on day 6; type: functional; in short: as §1
Rattus norvegicus [7] = assay: Hypolipidemic activity in intact normal CD rat assessed as reduction in serum cholesterol level at 0.36 mmol/kg/day administered through diet for 5 days measured on day 6; type: functional; in short: as §1
Rattus norvegicus [8] = assay: Hypolipidemic activity in intact normal CD rat assessed as reduction in serum triglyceride level at 0.36 mmol/kg/day administered through diet for 5 days measured on day 6; type: functional; in short: as §1
Rattus norvegicus [9] = assay: Hypolipidemic activity in intact normal CD rat assessed as reduction in serum triglyceride level at 0.40 mmol/kg/day administered through diet for 5 days measured on day 6; type: functional; in short: as §1
Rattus norvegicus [10] = assay: Hypolipidemic activity in intact normal CD rat assessed as reduction in serum cholesterol level at 0.40 mmol/kg/day administered through diet for 5 days measured on day 6; type: functional; in short: as §1
Rattus norvegicus [11] = assay: Hypolipidemic activity in intact normal CD rat assessed as reduction in serum triglyceride level at 0.43 mmol/kg/day administered through diet for 5 days measured on day 6; type: functional; in short: as §1
Rattus norvegicus [12] = assay: Hypolipidemic activity in intact normal CD rat assessed as reduction in serum cholesterol level at 0.43 mmol/kg/day administered through diet for 5 days measured on day 6; type: functional; in short: as §1
Rattus norvegicus [13] = assay: Hypolipidemic activity in intact normal CD rat assessed as reduction in serum triglyceride level at 0.42 mmol/kg/day administered through diet for 5 days measured on day 6; type: functional; in short: as §1
Rattus norvegicus [14] = assay: Hypolipidemic activity in intact normal CD rat assessed as reduction in serum cholesterol level at 0.42 mmol/kg/day administered through diet for 5 days measured on day 6; type: functional; in short: as §1
Rattus norvegicus [15] = assay: Hypolipidemic activity in intact normal CD rat assessed as reduction in serum cholesterol level at 0.41 mmol/kg/day administered through diet for 5 days measured on day 6; type: functional; in short: as §1
Rattus norvegicus [16] = assay: Hypolipidemic activity in intact normal CD rat assessed as reduction in serum triglyceride level at 0.41 mmol/kg/day administered through diet for 5 days measured on day 6; type: functional; in short: as §1
Rattus norvegicus [17] = assay: Hypolipidemic activity in intact normal CD rat assessed as reduction in serum cholesterol level at 0.45 mmol/kg/day administered through diet for 5 days measured on day 6; type: functional; in short: as §1
Rattus norvegicus [18] = assay: Hypolipidemic activity in intact normal CD rat assessed as reduction in serum triglyceride level at 0.45 mmol/kg/day administered through diet for 5 days measured on day 6; type: functional; in short: as §1
Rattus norvegicus [19] = assay: Hypolipidemic activity in intact normal CD rat assessed as reduction in serum cholesterol level at 0.39 mmol/kg/day administered through diet for 5 days measured on day 6; type: functional; in short: as §1
Rattus norvegicus [20] = assay: Hypolipidemic activity in intact normal CD rat assessed as reduction in serum triglyceride level at 0.39 mmol/kg/day administered through diet for 5 days measured on day 6; type: functional; in short: as §1

pIC50 [2] | pIC50 [4] | Structure (SMILES) | also measured
4.10 | 4.30 | CC(CCc1ccc2c(c1)-c1ccccc1S2(=O)=O)CC(=O)O (stereo unspecified) | inhibition in vivo at 360 µmol/kg (Rattus norvegicus [7]): 16%; inhibition in vivo at 360 µmol/kg (Rattus norvegicus [8]): ≥ 36%
4.70 | 4.40 | CC(CCc1ccc(Sc2ccccc2)cc1)CC(=O)O (stereo unspecified) | inhibition in vivo at 400 µmol/kg (Rattus norvegicus [9]): ≥ 36%; inhibition in vivo at 400 µmol/kg (Rattus norvegicus [10]): 26%
4.70 | 4.52 | CC(CCc1ccc(Oc2ccccc2)cc1)CC(=O)O (stereo unspecified) | inhibition in vivo at 420 µmol/kg (Rattus norvegicus [13]): ≥ 36%; inhibition in vivo at 420 µmol/kg (Rattus norvegicus [14]): 26%
5.70 | 4.70 | CC(CCc1ccc(-c2ccccc2)cc1)CC(=O)O (stereo unspecified) | inhibition in vivo at 450 µmol/kg (Rattus norvegicus [17]): 16%; inhibition in vivo at 450 µmol/kg (Rattus norvegicus [18]): 26%
4.52 | 4.22 | CC(CC(=O)O)CC(=O)c1ccc2c(c1)CCc1ccccc1-2 (stereo unspecified) | inhibition in vivo at 390 µmol/kg (Rattus norvegicus [19]): 0%; inhibition in vivo at 390 µmol/kg (Rattus norvegicus [20]): ≥ 36%
3.44 | 3.09 | CC(CCc1ccc2oc3ccccc3c2c1)CC(=O)O (stereo unspecified) | inhibition in vivo at 430 µmol/kg (Rattus norvegicus [11]): ≥ 36%; inhibition in vivo at 430 µmol/kg (Rattus norvegicus [12]): 26%
4.15 | 3.72 | CC(CCc1ccc2sc3ccccc3c2c1)CC(=O)O (stereo unspecified) | inhibition in vivo at 430 µmol/kg (Rattus norvegicus [11]): ≥ 36%; inhibition in vivo at 430 µmol/kg (Rattus norvegicus [12]): 0%
4.40 | 4.15 | CC(CCc1ccc(S(=O)(=O)c2ccccc2)cc1)CC(=O)O (stereo unspecified) | inhibition in vivo at 360 µmol/kg (Rattus norvegicus [7]): 45%; inhibition in vivo at 360 µmol/kg (Rattus norvegicus [8]): 60%

Continued, compound first:

Structure (SMILES) | pIC50 [2] | pIC50 [4] | also measured
CC(C)(Oc1ccc(Cl)cc1)C(=O)O | 3.07 | 3.20 | inhibition in vivo at 510 µmol/kg (Rattus norvegicus [1]): 26%; inhibition in vivo at 510 µmol/kg (Rattus norvegicus [3]): 26%
CC(CC(=O)O)CC(=O)c1ccc(Sc2ccccc2)cc1 (stereo unspecified) | 3.62 | 3.24 | inhibition in vivo at 380 µmol/kg (Rattus norvegicus [5]): ≥ 36%; inhibition in vivo at 380 µmol/kg (Rattus norvegicus [6]): 16%
CC(CC(=O)O)CC(=O)c1ccc2sc3ccccc3c2c1 (stereo unspecified) | 3.80 | 3.51 | inhibition in vivo at 380 µmol/kg (Rattus norvegicus [5]): 26%; inhibition in vivo at 380 µmol/kg (Rattus norvegicus [6]): 16%
CC(CC(=O)O)CC(=O)c1ccc(-c2ccccc2)cc1 (stereo unspecified) | 4.15 | 3.74 | inhibition in vivo at 430 µmol/kg (Rattus norvegicus [11]): 16%; inhibition in vivo at 430 µmol/kg (Rattus norvegicus [12]): 26%
CC(CC(=O)O)CC(=O)c1ccc2oc3ccccc3c2c1 (stereo unspecified) | 3.96 | 3.59 | inhibition in vivo at 410 µmol/kg (Rattus norvegicus [15]): 0%; inhibition in vivo at 410 µmol/kg (Rattus norvegicus [16]): 26%
CC(CC(=O)O)CC(=O)c1ccc(Oc2ccccc2)cc1 (stereo unspecified) | 3.54 | 3.07 | inhibition in vivo at 400 µmol/kg (Rattus norvegicus [9]): ≥ 36%; inhibition in vivo at 400 µmol/kg (Rattus norvegicus [10]): 16%

Reference: ChEMBL document CHEMBL3244254, “Hypolipidemic activity of 5-aryl-3-methylvaleric acid derivatives” (J Med Chem, 1977)
